Source: PubChem (several laboratories)
An excerpt weighted towards active compounds, which were near 2.7% of everything screened.
MC4R barr agon – MC4R agonists recruiting beta-arrestin, primary screen, cell-based, luminescence, agonist arm of biased-ligand search | U2OS MC4R beta-arrestin complementation; percent of melanotan II response, DMSO zero | activation, % at 8.9 µM | 360,000 compounds, 0.98% hits | Melanocortin receptor 4 (Homo sapiens), P32245 | AID 540308, 2011;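 active means activation above a per-plate cutoff, the mean activation of sample wells on that plate plus 3 SD, cut at about 8% in these data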
Target sequence (P32245 whole entry, looked up): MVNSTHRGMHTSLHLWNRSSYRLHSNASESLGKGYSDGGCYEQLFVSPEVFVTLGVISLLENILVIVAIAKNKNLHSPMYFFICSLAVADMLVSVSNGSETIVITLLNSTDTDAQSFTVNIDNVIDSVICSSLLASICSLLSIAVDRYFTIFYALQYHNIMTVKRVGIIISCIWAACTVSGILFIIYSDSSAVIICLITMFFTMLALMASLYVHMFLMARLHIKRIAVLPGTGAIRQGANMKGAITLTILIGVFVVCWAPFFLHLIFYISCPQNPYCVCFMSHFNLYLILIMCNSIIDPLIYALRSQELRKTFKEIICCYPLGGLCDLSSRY
NR1D1 modulator – modulators of Rev-erb alpha DNA binding, primary screen, biochemical, FITC-DNA, fluorescence polarization, uHTS. 370,000 compounds, 0.79% hits. AID 1259318, 2017. Nuclear receptor subfamily 1 group D member 1 (Homo sapiens), P20393. Rev-erbα–FITC-DNA binding, 90 min. activity, % at 10 µM;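 active means activity above about 14%, limit read from the data; passing the limit was not always enough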;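 further: 0% = DMSO wells with 35 nM protein and 100% = DMSO wells with 750 nM protein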
MC4R antag cAMP – MC4R antagonists of cAMP signaling, primary screen, cell-based, TR-FRET, antagonist arm of biased-ligand search; 360,000 compounds, 0.48% hits; MC4R-expressing cells, MTII-stimulated cAMP, LANCE TR-FRET; inhibition, % at 6.5 µM;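 active means inhibition above its plate's cutoff, the mean of tested wells on that plate plus 3 SD, cut at about 29% in these data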;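 further: 0% = Melanotan II alone and 100% = Melanotan II plus saturating MCL0020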
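Test system: U2OS cells stably expressing human melanocortin 4 receptor (MC4R); also added: Melanotan II challenge; compound: 6.5 µM single dose; timing: 30-min compound preincubation, 1-h Melanotan II challenge, 1-h detection, room temperature; signal: Eu-cAMP/anti-cAMP TR-FRET, emission 671 nm; repeats: one well per compound, no replicates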
NR2E3 ag-1 – inhibitors of NR2E3-RetCOR corepressor binding, primary screen, NR2E3 agonist project, biochemical, TR-FRET, GST-NR2E3, biotin-RetCOR | Photoreceptor-specific nuclear receptor (Homo sapiens), Q9Y5X4 | 1536-well | inhibition of corepressor binding, % at 4.78 µM | 320,000 compounds, 0.12% hits | AID 2300, 2010;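 active means percent inhibition above the cutoff of mean plus 3 SD of all tested compounds, set per screening campaign, cut at about 20% in these data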;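 further: 0% = DMSO wells and 100% = biotin wells as full block of FRET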
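Material – GST-tagged NR2E3 plus biotinylated RetCOR corepressor · Quantity – NR2E3 fusion 1.35 nM · Times – 5 h incubation at 4 °C · Medium – pH 7.5 Tris-based buffer · Technique – TR-FRET, Eu(K)-anti-GST donor, streptavidin-D2 acceptor, ex 340, em 617/671 nm · Benchmarks – high control biotin, low control 0.6% DMSO · Format – 1536-well plates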
NR2E3 ag-2 – NR2E3 agonists in two-hybrid cells, primary screen, cell-based, luminescence, CHO-S, Gal4-NCOR/VP16-NR2E3 | Photoreceptor-specific nuclear receptor (Homo sapiens), Q9Y5X4 | luciferase | inhibition of corepressor binding, % at 3.98 µM | 360,000 compounds, 0.35% hits;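 active means inhibition above the mean of all tested compounds plus 3 SD, cut at about 70% in these data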;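 further: 0% = DMSO with NR2E3 transfected cells and 100% = cells lacking NR2E3 construct; higher means lower luciferase signal from less NR2E3 corepressor binding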
PG9 Ab binder – binders of HIV-1 gp120 antibody PG9, primary screen, biochemical, TR-FRET; HIV-1 gp120 / PG9 antibody interaction; TR-FRET gp120-PG9 antibody binding; inhibition, % at 6.7 µM; 360,000 compounds, 0.43% hits; AID 624416, 2012; in the data active means inhibition above about 8.5%
PG9 binder conf – binders of anti-gp120 antibody PG9, confirmation, biochemical, TR-FRET. TR-FRET PG9 antibody binding. shares compounds with PG9 Ab binder. inhibition, % at 6.7 µM. AID 651571, 2012. 1,500 compounds, 90% hits; in the data active means inhibition above about 9%
PGV04 counter – binders of control antibody PGV04, counter-screen for PG9 antibody binder project, biochemical, TR-FRET, distinct HIV envelope site | shares compounds with PG9 Ab binder | TR-FRET PGV04 antibody-gp120 binding | inhibition, % at 6.7 µM | 1,500 compounds, 95% hits | AID 651604, 2012; in the data active means inhibition above about 9.5%
PG9 binder DR – small-molecule binders of antibody PG9, dose response, biochemical, TR-FRET, HIV-1 gp120 antibody; shares compounds with PG9 Ab binder; 95 tested, under 10 active; TR-FRET PG9 antibody-gp120 binding inhibition; IC50, µM; in the data active means IC50 below about 10 µM
PGV04 DR counter – binders of control antibody PGV04, dose response, counter-screen for PG9 antibody binder project, biochemical, TR-FRET, distinct HIV envelope site; 95 compounds, 20% hits; IC50, µM; shares compounds with PG9 Ab binder; TR-FRET binding to control antibody PGV04
PG126 DR counter – binders of control antibody PG126, dose response, counter-screen for PG9 antibody binder project, biochemical, TR-FRET, distinct HIV envelope site. shares compounds with PG9 Ab binder. TR-FRET binding to antibody PG126, counterscreen. IC50, µM. 95 compounds, 20% hits. AID 651939, 2012
Rev-erbA confirm – modulators of Rev-erb alpha DNA binding, confirmation, biochemical, FITC-DNA, fluorescence polarization, single point; 3,000 compounds, 61% hits; activation, % at 25 µM; shares compounds with NR1D1 modulator; 90 min;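 active means activation at or above a set limit, or at least 3 SD above the negative control mean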;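 further: 0% = 35 nM protein with DMSO and 100% = 750 nM protein high control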
RORg counter – modulation of RORgamma DNA binding, dose response, counter-screen for Rev-erb alpha modulator project, biochemical, fluorescence polarization, FITC-DNA. shares compounds with NR1D1 modulator. purified RORgamma protein-FITC-DNA binding. IC50, µM. 910 compounds, 8% hits. AID 1259320, 2017;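 active means Compounds whose fitted half-maximal concentration for disrupting protein-DNA binding is below 10 micromolar; the record names Rev-erb in its text, so the target is in doubt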
Numbers without * were called inactive; i = inactive; nt = no result given. Unless noted, no stated cut-off is given here; in the data, active means IC50 below about 9 µM; inactive means the rest.

SMILES	MC4R barr agon	NR1D1 modulator	MC4R antag cAMP	NR2E3 ag-1	NR2E3 ag-2	PG9 Ab binder	PG9 binder conf	PGV04 counter	Rev-erbA confirm	RORg counter	others
O=c1c2ccccc2sc2ccc(Cl)cc12	0	80*	-1	6	-9	-1	nt	nt	77*	>40
Cc1cc(NC(=O)c2cc(-c3ccccn3)nc3ccc(Br)cc23)no1	4	18*	-2	5	-4	21*	32*	67*	22*	nt
O=C(O)CC(Cc1ccc(Cl)cc1)C(=O)NCC12CC3CC(CC(C3)C1)C2 (centres undefined)	0	2	6	0	-15	0	nt	nt	nt	nt
CCc1ccc(C2=NN(S(C)(=O)=O)C(c3cccs3)C2)cc1 (centres undefined)	1	0	1	2	-69	-1	nt	nt	nt	nt
O=C(COC(=O)c1ccccc1C(=O)c1ccc(Cl)cc1)NC(c1ccccc1)c1ccccc1	4	35*	-1	1	8	17*	25*	47*	9	nt
COC(=O)c1ccc(CSc2ncnc3c2oc2ccccc23)o1	6	147*	10	2	-17	15*	43*	80*	144*	>40
COc1ccc2nc(N/C(N)=N/C(=S)Nc3cccc(C)c3)nc(C)c2c1	-2	4	-6	1	-2	0	nt	nt	nt	nt
COC(=O)C1=C(C)OC(N)=C(C#N)C1c1c(C)nn(C)c1C (centres undefined)	-2	-7	-5	-1	-8	-1	nt	nt	nt	nt
O=C(CCc1nc2sc3c(c2c(=O)[nH]1)CCCC3)Nc1cccc(Cl)c1	8.3*	30*	-1	0	41	36*	28*	38*	21*	nt
COc1ccc(-n2c(SCC(=O)O)nc3sc4c(c3c2=O)CCC4)cc1	-1	-2	5	4	-5	-1	nt	nt	nt	nt
Cc1ccccc1NC(=O)CSc1nnc(-c2ccccc2)n1-c1ccccc1	-1	37*	12	7	0	37*	4	6	21*	nt
O=C(NCC1CCCO1)c1nn2c(C(F)(F)F)cc(-c3cccs3)nc2c1Br (centres undefined)	-1	26*	-1	1	-10	1	nt	nt	18*	nt
Cc1cc(-c2nnc(SCC(=O)Nc3ccc(F)c(F)c3)n2N)n[nH]1	-2	2	7	1	-19	1	nt	nt	nt	nt
O=C(Cc1ccccc1)Nc1nc(=O)c2ccccc2s1	1	32*	9	1	-8	68*	72*	78*	18*	nt
CCc1ccc2[nH]c3nc(C)cc(C)c3c(=O)c2c1	-1	30*	-12	-6	-92	25*	16*	23*	25*	nt
Cc1ccc(C(=O)OCC(=O)Nc2sc3c(c2C#N)CCCC3)cc1NC(=O)c1ccco1	-2	3	-2	1	-4	-1	nt	nt	nt	nt
CCC(C)[C@H](NC(=O)[C@@H]1Cc2ccccc2CN1)C(=O)NCc1ccc(C)cc1 (some centres undefined)	1	8	21	nt	-39	0	nt	nt	nt	nt
O=C(O)CN1C(c2ccccc2O)Nc2ccc(Br)cc2C1c1ccccc1 (centres undefined)	-2	-4	1	nt	-13	0	nt	nt	nt	nt
Cc1oc(C(C)(C)C)c(CN2CCCC2)c1C(=O)O	1	-2	17	-1	-14	2	nt	nt	nt	nt
CC(C)c1ccc(-c2c(C#N)c(N)nc(SCC(=O)N3CCCCC3)c2C#N)cc1	-1	83*	1	3	19	42*	69*	66*	69*	>40	PG9 binder DR=6*;PGV04 DR counter=3.4*;PG126 DR counter=4*
CCC(=O)c1cn(CC(=O)Nc2cccc(C)c2)c2ccccc12	0	52*	-1	19	-8	25*	16*	23*	45*	i
O=C(N/N=C\c1cccc(Cl)c1)c1ccc(Cn2cccn2)o1	1	-5	2	9	-39	-2	nt	nt	nt	nt
Oc1ccc(N=Nc2ccccc2C(F)(F)F)c2cccnc12	-4	23*	-1	-3	14	-3	nt	nt	5	nt
CCN(CC)C(=O)c1cn(CCC#N)nc1-c1ccc(F)cc1	0	-6	4	-1	-9	0	nt	nt	nt	nt
COc1ccc(C(=O)c2ccc(OC)c(Br)c2)cc1Br	-2	113*	19	1	-6	19*	12*	14*	77*	>40
Cc1oc2ncnc(N)c2c1C	-1	3	-4	3	23	0	nt	nt	nt	nt
CCOC(=O)CSc1nc2cc3c(cc2cc1C#N)OCO3	7	66*	2	-1	-136	49*	44*	62*	36*	>40
Cc1nc(NC(=O)C2CC2)sc1C(=O)Nc1ccc(Br)cc1	-2	38*	14	3	16	14*	14*	15*	27*	nt
